Assay results as given in ChEMBL document CHEMBL1153397, “Argifin; efficient solid phase total synthesis and evaluation of analogues of acyclic peptide” (Bioorg Med Chem, 2009).
*1 amine or outer side, *2 acyl side, *3 side chain or, on linkers, in order; H or OH if unused. Where a SMILES comes first, the peptide text is derived from it. Side-chain parts run from the residue outwards. [ ]: non-standard residue; d: D form. The star is where a group is joined. NMeF = CN[C@@H](Cc1ccccc1)C(=O)O; CO = O=C([*:1])[*:2]; OAll = C=CCO*

Columns and labels:
[1] = molecular target: Chitinase A (Serratia marcescens, UniProt P07254); experiment: Displacement of 4-methylumbelliferydiacetyl-chitobiose from Serratia marcescens ChiA
In short: (§1)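 Crude S. marcescens chitinase diluted in 0.1 M phosphate pH 7.0 (ChiA x10, ChiB x40, ChiC1 x4) was mixed with inhibitor in MeOH, buffer and 80 μM (solution added) 4-MU-(GlcNAc)2, then incubated 5 min. Fluorescence (ex 355/em 460 nm) was read every 60 s. The 4-methylumbelliferone production rate was corrected for each inhibitor's quenching using inhibitor plus 4MU mixtures. IC50 came from sigmoidal dose-response fits.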

[2] = molecular target: T1, Chitinase B (Serratia marcescens, UniProt P11797); experiment: Displacement of 4-methylumbelliferydiacetyl-chitobiose from Serratia marcescens ChiB; in short: as §1
T1 sequence (P11797 whole entry): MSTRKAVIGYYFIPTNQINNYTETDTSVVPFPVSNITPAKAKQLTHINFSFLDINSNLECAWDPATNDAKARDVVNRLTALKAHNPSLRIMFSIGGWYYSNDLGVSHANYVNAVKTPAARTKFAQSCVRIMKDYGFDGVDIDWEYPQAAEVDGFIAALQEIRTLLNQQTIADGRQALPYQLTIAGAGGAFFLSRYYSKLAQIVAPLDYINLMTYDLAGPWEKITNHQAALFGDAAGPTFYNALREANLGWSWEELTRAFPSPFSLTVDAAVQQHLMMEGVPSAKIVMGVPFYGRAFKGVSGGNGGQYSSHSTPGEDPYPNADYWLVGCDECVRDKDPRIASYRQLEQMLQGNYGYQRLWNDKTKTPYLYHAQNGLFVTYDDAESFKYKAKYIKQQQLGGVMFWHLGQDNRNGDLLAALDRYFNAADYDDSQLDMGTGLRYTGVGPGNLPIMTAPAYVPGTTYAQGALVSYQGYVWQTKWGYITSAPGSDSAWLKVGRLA

[3] = molecular target: T2, Chitinase C1 (Serratia marcescens, UniProt Q700B8); experiment: Displacement of 4-methylumbelliferydiacetyl-chitobiose from Serratia marcescens ChiC; in short: as §1
T2 sequence (Q700B8 whole entry): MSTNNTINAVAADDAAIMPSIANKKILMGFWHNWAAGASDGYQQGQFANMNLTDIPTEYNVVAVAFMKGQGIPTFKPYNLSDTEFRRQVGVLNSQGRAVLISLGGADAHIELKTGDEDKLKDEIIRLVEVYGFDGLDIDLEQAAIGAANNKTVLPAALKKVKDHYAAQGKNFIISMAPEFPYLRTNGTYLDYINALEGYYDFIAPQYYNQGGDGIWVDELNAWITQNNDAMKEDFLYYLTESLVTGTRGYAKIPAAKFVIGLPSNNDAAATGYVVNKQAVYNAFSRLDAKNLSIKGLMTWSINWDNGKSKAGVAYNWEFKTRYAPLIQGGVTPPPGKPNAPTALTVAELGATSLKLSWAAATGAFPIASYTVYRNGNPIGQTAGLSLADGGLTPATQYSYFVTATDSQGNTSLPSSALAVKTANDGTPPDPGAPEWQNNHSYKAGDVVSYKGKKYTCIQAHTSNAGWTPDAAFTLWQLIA

Chain of Chitinase A (P07254 whole entry): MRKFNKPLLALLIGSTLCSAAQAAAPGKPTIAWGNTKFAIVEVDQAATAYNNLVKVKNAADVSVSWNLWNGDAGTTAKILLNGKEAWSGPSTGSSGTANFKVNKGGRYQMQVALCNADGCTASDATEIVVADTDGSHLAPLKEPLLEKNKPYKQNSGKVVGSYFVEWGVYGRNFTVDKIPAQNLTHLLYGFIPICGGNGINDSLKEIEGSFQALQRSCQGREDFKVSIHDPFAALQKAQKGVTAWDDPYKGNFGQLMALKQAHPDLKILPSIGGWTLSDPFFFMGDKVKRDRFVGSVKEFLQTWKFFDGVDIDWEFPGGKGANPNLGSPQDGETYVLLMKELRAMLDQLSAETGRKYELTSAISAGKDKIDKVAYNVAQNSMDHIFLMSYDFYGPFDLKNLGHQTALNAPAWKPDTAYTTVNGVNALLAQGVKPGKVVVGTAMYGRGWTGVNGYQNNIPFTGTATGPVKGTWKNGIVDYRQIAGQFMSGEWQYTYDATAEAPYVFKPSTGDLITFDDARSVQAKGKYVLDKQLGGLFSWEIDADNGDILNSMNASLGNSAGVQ

Compound	IC50 [1]	IC50 [2]	IC50 [3]
CNC(=O)NC(=N)NCCC[C@H](NC(=O)[C@@H](C)NC(=O)[C@H](CC(=O)O)NC(C)=O)C(=O)N(C)[C@@H](Cc1ccccc1)C(=O)O	8.4 µM	30 µM	> 30 µM
C=CCOC(=O)C[C@H](NC(=O)[C@H](Cc1ccccc1)N(C)C(=O)[C@H](CCCN=C(N)NC(=O)NC)NC(=O)[C@@H](C)NC(=O)[C@H](CC(=O)O)NC(C)=O)C(=O)O	1.1 µM	1 µM	> 30 µM
C=CCOC(=O)C[C@H](NC(=O)[C@H](Cc1ccccc1)N(C)C(=O)[C@H](CCCNC(=N)NC(=O)NC)NC(=O)[C@@H](C)NC(C)=O)C(=O)O	0.025 µM	0.091 µM	> 30 µM
CNC(=O)NC(=N)NCCC[C@@H]1NC(=O)[C@@H](C)NC(=O)C[C@@H](C(=O)O)NC(=O)C[C@@H](C(=O)O)NC(=O)[C@H](Cc2ccccc2)N(C)C1=O [ARGIFIN]	0.025 µM	6.4 µM	> 30 µM

Second part, the compound after the results:

IC50 [1]	IC50 [2]	IC50 [3]	Compound
31 µM	260 µM	> 30 µM	CNC(=O)NC(=N)NCCC[C@H](NC(C)=O)C(=O)O
6.6 µM	64 µM	> 30 µM	CNC(=O)NC(N)=NCCC[C@H](NC(=O)[C@@H](C)NC(C)=O)C(=O)O
32 µM	110 µM	> 30 µM	CNC(=O)NC(N)=NCCC[C@H](NC(=O)[C@@H](C)NC(=O)[C@H](CC(=O)O)NC(C)=O)C(=O)O
0.75 µM	3.7 µM	> 30 µM	CNC(=O)NC(=N)NCCC[C@H](NC(C)=O)C(=O)N(C)[C@@H](Cc1ccccc1)C(=O)O
0.09 µM	2.7 µM	> 30 µM	CNC(=O)NC(=N)NCCC[C@H](NC(=O)[C@@H](C)NC(C)=O)C(=O)N(C)[C@@H](Cc1ccccc1)C(=O)O
0.14 µM	0.13 µM	> 30 µM	C=CCOC(=O)C[C@H](NC(=O)[C@H](Cc1ccccc1)N(C)C(=O)[C@H](CCCNC(=N)NC(=O)NC)NC(C)=O)C(=O)O (Ac-Arg([CO-NHMe])-[NMeF]-Asp(OAll)-OH)
